Data as given in ChEMBL document CHEMBL5058577, “EUbOPEN Chemogenomics Library 2 (Multiplex)” (2022).

System: U2OS
Experiment: Multiplex assay against U2OS
Format: toxicity, cell-based
Conditions: human
How it was run: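 Per cents of healthy-nucleus cells form the tubulin, mitochondrial-mass and membrane-permeability phenotype values. Live cells were stained at seeding with Hoechst33342, BioTracker Green Microtubule Cytoskeleton Dye, MitoTracker Red and Annexin V Alexa Fluor 680. After compound addition they were imaged on a CQ1 microscope at 37°C and 5% CO2, and CellPathfinder machine-learning gating split them into Hoechst high-intensity objects or normal cells, normal cells into healthy, pyknosed or fragmented nuclei, and pyknosed cells into mitotic or apoptotic.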

[1] = 12 h, 1 µM, compound concentration 1 uM, replicate 1
[2] = 12 h, 1 µM, compound concentration 1 uM, replicate 2
[3] = 12 h, 10 µM, compound concentration 10 uM, replicate 1
[4] = 12 h, 10 µM, compound concentration 10 uM, replicate 2
[5] = 24 h, 1 µM, compound concentration 1 uM, replicate 1
[6] = 24 h, 1 µM, compound concentration 1 uM, replicate 2
[7] = 24 h, 10 µM, compound concentration 10 uM, replicate 1
[8] = 24 h, 10 µM, compound concentration 10 uM, replicate 2
[9] = 48 h, 1 µM, compound concentration 1 uM, replicate 1
[10] = 48 h, 1 µM, compound concentration 1 uM, replicate 2
[11] = 48 h, 10 µM, compound concentration 10 uM, replicate 1
[12] = 48 h, 10 µM, compound concentration 10 uM, replicate 2

## COCCCN1CCC(NC(=O)c2cc(Cl)c(N)c3c2OCC3)CC1 [PRUCALOPRIDE]
[1]
  Population Apoptotic (%): 84%
  Population Fragmented Nuclei (%): 30%
  Population Healthy Nuclei (%): 63%
  Population Hoechst High Intensity Objects (%): 1%
  Population Membrane Permeable-Phenotype (%): 7%
  Population Mitochondria Different-Phenotype (%): 3%
  Population Mitotic Cells (%): 15%
  Population Normal (%): 98%
  Population Pyknosed Nuclei (%): 6%
  Population Tubulin-Different-Phenotype (%): 4%
  Total Cell Count: 207
[2]
  Population Apoptotic (%): 87%
  Population Fragmented Nuclei (%): 21%
  Population Healthy Nuclei (%): 71%
  Population Hoechst High Intensity Objects (%): 0%
  Population Membrane Permeable-Phenotype (%): 12%
  Population Mitochondria Different-Phenotype (%): 7%
  Population Mitotic Cells (%): 12%
  Population Normal (%): 99%
  Population Pyknosed Nuclei (%): 7%
  Population Tubulin-Different-Phenotype (%): 8%
  Total Cell Count: 110
[3]
  Population Apoptotic (%): 68%
  Population Fragmented Nuclei (%): 22%
  Population Healthy Nuclei (%): 63%
  Population Hoechst High Intensity Objects (%): 3%
  Population Membrane Permeable-Phenotype (%): 4%
  Population Mitochondria Different-Phenotype (%): 0%
  Population Mitotic Cells (%): 31%
  Population Normal (%): 96%
  Population Pyknosed Nuclei (%): 13%
  Population Tubulin-Different-Phenotype (%): 2%
  Total Cell Count: 238
[4]
  Population Apoptotic (%): 47%
  Population Fragmented Nuclei (%): 13%
  Population Healthy Nuclei (%): 73%
  Population Hoechst High Intensity Objects (%): 2%
  Population Membrane Permeable-Phenotype (%): 1%
  Population Mitochondria Different-Phenotype (%): 1%
  Population Mitotic Cells (%): 52%
  Population Normal (%): 97%
  Population Pyknosed Nuclei (%): 12%
  Population Tubulin-Different-Phenotype (%): 1%
  Total Cell Count: 140
[5]
  Population Apoptotic (%): 80%
  Population Fragmented Nuclei (%): 26%
  Population Healthy Nuclei (%): 65%
  Population Hoechst High Intensity Objects (%): 2%
  Population Membrane Permeable-Phenotype (%): 5%
  Population Mitochondria Different-Phenotype (%): 3%
  Population Mitotic Cells (%): 20%
  Population Normal (%): 97%
  Population Pyknosed Nuclei (%): 8%
  Population Tubulin-Different-Phenotype (%): 5%
  Total Cell Count: 247
[6]
  Population Fragmented Nuclei (%): 23%
  Population Healthy Nuclei (%): 69%
  Population Hoechst High Intensity Objects (%): 1%
  Population Membrane Permeable-Phenotype (%): 8%
  Population Mitochondria Different-Phenotype (%): 4%
  Population Normal (%): 98%
  Population Pyknosed Nuclei (%): 7%
  Population Tubulin-Different-Phenotype (%): 7%
  Total Cell Count: 132
[7]
  Population Apoptotic (%): 87%
  Population Fragmented Nuclei (%): 23%
  Population Healthy Nuclei (%): 64%
  Population Hoechst High Intensity Objects (%): 4%
  Population Membrane Permeable-Phenotype (%): 5%
  Population Mitochondria Different-Phenotype (%): 2%
  Population Mitotic Cells (%): 12%
  Population Normal (%): 95%
  Population Pyknosed Nuclei (%): 12%
  Population Tubulin-Different-Phenotype (%): 4%
  Total Cell Count: 280
[8]
  Population Apoptotic (%): 77%
  Population Fragmented Nuclei (%): 12%
  Population Healthy Nuclei (%): 76%
  Population Hoechst High Intensity Objects (%): 1%
  Population Membrane Permeable-Phenotype (%): 3%
  Population Mitotic Cells (%): 22%
  Population Normal (%): 98%
  Population Pyknosed Nuclei (%): 11%
  Population Tubulin-Different-Phenotype (%): 3%
  Total Cell Count: 161
[9]
  Population Apoptotic (%): 85%
  Population Fragmented Nuclei (%): 20%
  Population Healthy Nuclei (%): 73%
  Population Hoechst High Intensity Objects (%): 3%
  Population Membrane Permeable-Phenotype (%): 3%
  Population Mitochondria Different-Phenotype (%): 1%
  Population Mitotic Cells (%): 14%
  Population Normal (%): 96%
  Population Pyknosed Nuclei (%): 6%
  Population Tubulin-Different-Phenotype (%): 3%
  Total Cell Count: 352
[10]
  Population Apoptotic (%): 86%
  Population Healthy Nuclei (%): 67%
  Population Hoechst High Intensity Objects (%): 2%
  Population Membrane Permeable-Phenotype (%): 11%
  Population Mitochondria Different-Phenotype (%): 6%
  Population Mitotic Cells (%): 13%
  Population Normal (%): 97%
  Population Pyknosed Nuclei (%): 11%
  Population Tubulin-Different-Phenotype (%): 9%
  Total Cell Count: 199
[11]
  Population Apoptotic (%): 88%
  Population Fragmented Nuclei (%): 17%
  Population Healthy Nuclei (%): 69%
  Population Hoechst High Intensity Objects (%): 1%
  Population Membrane Permeable-Phenotype (%): 5%
  Population Mitochondria Different-Phenotype (%): 2%
  Population Mitotic Cells (%): 11%
  Population Normal (%): 98%
  Population Pyknosed Nuclei (%): 12%
  Population Tubulin-Different-Phenotype (%): 2%
  Total Cell Count: 347
[12]
  Population Apoptotic (%): 90%
  Population Fragmented Nuclei (%): 11%
  Population Healthy Nuclei (%): 79%
  Population Membrane Permeable-Phenotype (%): 3%
  Population Mitochondria Different-Phenotype (%): 3%
  Population Mitotic Cells (%): 9%
  Population Pyknosed Nuclei (%): 9%
  Population Tubulin-Different-Phenotype (%): 1%
  Total Cell Count: 245
